For test [1], the system named is Mycobacterium tuberculosis. Nature of the test: Antimicrobial activity against Mycobacterium tuberculosis H37Ra by microplate alamar blue assay. Type of test: functional. The method, boiled down: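 M. tuberculosis H37Ra in microplate Alamar Blue assay; MIC read-out; isoniazid and kanamycin sulfate as reference drugs.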
For orientation: Alamar Blue is a resazurin reagent that responds to reducing activity.

A further test has as its system NCI-H187. Nature of the test: Cytotoxicity against human NCI-H187 cells. Type of test: functional, cell-based. In a few lines: (§1)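 Human breast cancer (BC) and small cell lung cancer (NCI-H187) lines; colorimetric assay per Skehan; IC50 read-out; ellipticine as reference.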
Test [2] is described as follows: Cytotoxicity against human BC clls. It is filed as functional, cell-based. In a few lines:
as §1

The next test has as its system Human alphaherpesvirus 1. Nature of the test: Antiviral activity against HSV1. Type of test: functional, organism-based. In a few lines: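 Herpes simplex type 1 antiviral test by colorimetric method per Skehan; IC50 read-out; acyclovir as reference.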
Test [3] deals with Plasmodium falciparum. Nature of the test: Antimicrobial activity against Plasmodium falciparum. It is filed as functional, organism-based. The method, boiled down:
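P. falciparum K1 (multidrug-resistant) kept in culture per Trager–Jensen; microculture radioisotope test; growth read as [3H]-hypoxanthine uptake; IC50 = concentration giving 50% fewer parasites; artemisinin as reference standard.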

Test [4] deals with Plasmodium falciparum. Nature of the test: Antimalarial activity against Plasmodium falciparum K1 by [3H]hypoxanthine uptake. Type of test: functional, organism-based. The method, boiled down:
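Multidrug-resistant K1 parasites cultured per Trager–Jensen. In vitro microculture radioisotope test, with parasite growth read as [3H]-hypoxanthine uptake. IC50 is the concentration giving 50% reduction in parasite growth. Artemisinin run as standard.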

In brackets after ≈: the same amount, converted by molar mass.

For `OCCCCCCCCCCCCCC#CC#CCCCCc1ccco1`, the MIC (commonly the lowest concentration that inhibits growth of the organism) in test [1] was 6.25 µg/mL (≈ 16.9 µM). Further, half-maximal inhibition with NCI-H187 (IC50) was put at 12.4 µg/mL (≈ 33.5 µM).

With `NC[C@H]1O[C@H](O[C@H]2[C@H](O)[C@@H](O[C@H]3O[C@H](CO)[C@@H](O)[C@H](N)[C@H]3O)[C@H](N)C[C@@H]2N)[C@H](O)[C@@H](O)[C@@H]1O.O=S(=O)(O)O` [KANAMYCIN SULFATE], the MIC in test [1] came out at 2 µg/mL.

Take `Cc1c2ccncc2c(C)c2c1[nH]c1ccccc12` [ELLIPTECINE]: the half-inhibitory concentration (IC50) – broadly, the point on the concentration scale where inhibition reaches its midpoint – in test [2] was determined as 0.32 µg/mL (≈ 1.3 µM).

In turn, `Nc1nc2c(ncn2COCCO)c(=O)[nH]1` [ACYCLOVIR] returned an IC50 with Human alphaherpesvirus 1 of 1.1 µg/mL (≈ 4.88 µM).

`O=C(O)CCCC#CCCCCCCCCCCCCCc1ccco1`: in the test with Human alphaherpesvirus 1, inhibition was half-maximal at 19.4 µg/mL (≈ 53.8 µM) (IC50).

For `O=C(O)CCCC#CC#CCCCCCCCCCCCc1ccco1`, the figures for the half-maximal inhibitory concentration (IC50) in the test with Human alphaherpesvirus 1 and with Plasmodium falciparum [3] were 47 µg/mL (≈ 132 µM) and 50 µg/mL (≈ 140 µM), respectively.

Regarding `C[C@@H]1CC[C@H]2[C@@H](C)C(=O)O[C@@H]3O[C@@]4(C)CC[C@@H]1[C@]32OO4` [ARTEMISININ], in the test on Plasmodium falciparum [4], the half-inhibitory concentration (IC50) was 0.001 µg/mL (≈ 0.00354 µM).

The compound `COC(=O)CCCC#CC#CCCCCCCCCCCCc1ccco1` came in with a 50% inhibitory concentration (IC50) in the test with Plasmodium falciparum [3] of 3.7 µg/mL (≈ 9.99 µM).

In test [1], `COC(=O)CCCC#CCCCCCCCCCCCCCc1ccco1` gave a minimum inhibitory concentration (MIC) of 3.1 µg/mL (≈ 8.28 µM).

For the compound `NNC(=O)c1ccncc1` [ISONIAZID], the MIC in test [1] is 0.04 µg/mL (≈ 0.292 µM).

Values taken from ChEMBL document CHEMBL1157224, “2-substituted furans from the roots of Polyalthia evecta” (J Nat Prod, 2006).
